# Test results from ChEMBL document CHEMBL1137412, “Molecular tongs containing amino acid mimetic fragments: new inhibitors of wild-type and mutated HIV-1 protease dimerization” (J Med Chem, 2006).
# Experiments:
# [1] = target: T1, Human immunodeficiency virus type 1 protease (Human immunodeficiency virus 1, UniProt Q72874); experiment: Inhibition of wild type HIV1 protease dimerization
# How it was run: (§1)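 Recombinant HIV-1 protease (wild-type or mutant) assayed fluorometrically with substrate DABCYL-γ-abu-Ser-Gln-Asn-Tyr-Pro-Ile-Val-Gln-EDANS (emission 490 nm). Conditions: 100 mM sodium acetate, 1 mM EDTA, 1 M NaCl, pH 4.7, 30 °C, 3% v/v DMSO final. Typically 7.5 nM enzyme and 5.2 µM substrate.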
# [2] = Stability in presence of 20% fetal calf serum; type: ADME; settings: cattle
# How it was run: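 Compound incubated in RPMI medium containing 20% fetal calf serum at 37 °C for up to 2 days. Incubation stopped with ethanol, mixture chilled to 4 °C and centrifuged, and clear supernatant analysed by RP-HPLC. Half-life from least-squares linear regression of log[I] versus time, using at least five points.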
# [3] = target: Human immunodeficiency virus type 1 protease (Human immunodeficiency virus 1) (UniProt Q72874); experiment: Inhibition of wild type HIV1 protease dimerization at 5 uM
# [4] = target: Human immunodeficiency virus type 1 protease (Human immunodeficiency virus 1) (UniProt Q72874); experiment: Inhibition of wild type HIV1 protease at 5 uM
# How it was run: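 Recombinant wild-type HIV-1 protease (7.5 nM) was run with fluorogenic substrate DABCYL-γ-abu-Ser-Gln-Asn-Tyr-Pro-Ile-Val-Gln-EDANS (5.2 µM) in 100 mM sodium acetate, 1 mM EDTA, 1 M NaCl, pH 4.7, 30 °C. DMSO was kept at 3% v/v final. Emission was read at 490 nm. Percent inhibition was measured at 5 µM compound.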
# [5] = target: Human immunodeficiency virus type 1 protease (Human immunodeficiency virus 1, UniProt Q72874, G48V/L90M); experiment: Inhibition of dimerization of HIV1 protease G48V/L90M mutant; how it was run: as §1
# [6] = target: Human immunodeficiency virus type 1 protease (Human immunodeficiency virus 1, UniProt Q72874, D30N); experiment: Inhibition of dimerization of HIV1 protease D30N mutant; how it was run: as §1
# [7] = target: T1, Human immunodeficiency virus type 1 protease; experiment: Inhibition of dimerization of HIV1 protease […] mutant; how it was run: as §1
# [8] = target: T1, Human immunodeficiency virus type 1 protease; experiment: Inhibition of dimerization of HIV1 protease MDR-HM mutant; how it was run: as §1
# [9] = target: Human immunodeficiency virus type 1 protease (Human immunodeficiency virus 1, UniProt Q72874, V82A); experiment: Inhibition of dimerization of HIV1 protease V82A mutant; how it was run: as §1
# [10] = target: T1, Human immunodeficiency virus type 1 protease; experiment: Inhibition of dimerization of HIV1 protease ANAM-11 mutant; how it was run: as §1
# [11] = target: T1, Human immunodeficiency virus type 1 protease; experiment: Inhibition of wild type HIV1 protease; how it was run: as §1
compound,measurement,setting,value
COC(=O)[C@@H](NC(=O)[C@H](CC(C)C)NC(=O)[C@@H](NC(=O)CCCOc1ccc2ccc(OCCCC(=O)N[C@H](C(=O)NNC(=O)c3cc(NC(C)=O)ccc3OC)C(C)C)cc2c1)C(C)C)C(C)C,Ki,[1],200 nM
COC(=O)[C@@H](NC(=O)[C@H](CC(C)C)NC(=O)[C@@H](NC(=O)CCCOc1ccc2ccc(OCCCC(=O)N[C@H](C(=O)Nc3cccn(CC(N)=O)c3=O)C(C)C)cc2c1)C(C)C)C(C)C,half-life,[2],41 h
COC(=O)[C@@H](NC(=O)[C@H](CC(C)C)NC(=O)[C@@H](NC(=O)CCCOc1ccc2ccc(OCCCC(=O)NNC(=O)c3cc(N)ccc3OC)cc2c1)C(C)C)C(C)C,inhibition,[3],28%
same,inhibition,[4],28%
COC(=O)[C@@H](NC(=O)[C@@H](CC(C)C)NC(=O)[C@@H](NC(=O)CCCOc1ccc2ccc(OCCCC(=O)NC(C(=O)Nc3cccn(CC(N)=O)c3=O)C(C)C)cc2c1)C(C)C)C(C)C (some centres undefined),Ki,[5],500 nM
same,Ki,[6],500 nM
same,Ki,[1],400 nM
same,Ki,[7],100 nM
same,Ki,[8],4800 nM
same,Ki,[9],240 nM
same,Ki,[10],200 nM
COC(=O)[C@@H](NC(=O)[C@@H](CC(C)C)NC(=O)[C@@H](NC(=O)CCCOc1ccc2ccc(OCCCC(=O)Nc3ccc(C)n(CC(=O)Nc4ccc(C)n(CC(=O)OC(C)(C)C)c4=O)c3=O)cc2c1)C(C)C)C(C)C,Ki,[11],8400 nM
COC(=O)[C@@H](NC(=O)[C@H](CC(C)C)NC(=O)[C@@H](NC(=O)CCCOc1ccc2ccc(OCCCC(=O)N[C@H](C(=O)N[C@@H](CC(C)C)C(=O)N[C@H](C(=O)OC)C(C)C)C(C)C)cc2c1)C(C)C)C(C)C,half-life,[2],28 h
CC[C@H](C)[C@H](NC(=O)Cn1c(C)ccc(NC(=O)CCCOc2ccc3ccc(OCCCC(=O)N[C@H](C(=O)N[C@H](CC(C)C)C(=O)N[C@H](C(=O)OC)C(C)C)C(C)C)cc3c2)c1=O)C(=O)N[C@H](C(N)=O)[C@@H](C)O,Ki,[11],9700 nM
